Data reported in ChEMBL document CHEMBL4689842, “EUbOPEN Chemogenomics Library wave 1” (2021).

Test system: U2OS
Test: Multiplex assay against U2OS
Format: toxicity, cell-based
Settings: human
Procedure, shortened: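 Imaging took place on a CQ1 microscope at 37°C and 5% CO2 once compound had been added to live cells stained at seeding with Hoechst33342, BioTracker Green Microtubule Cytoskeleton Dye, MitoTracker Red and Annexin V Alexa Fluor 680. CellPathfinder machine-learning gating classed cells as Hoechst high-intensity objects or normal cells, classed normal cells as having healthy, pyknosed or fragmented nuclei, and classed pyknosed cells as mitotic or apoptotic. Tubulin, mitochondrial-mass and membrane-permeability phenotypes are per cents of the healthy-nucleus cells.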

[1] = 12 h, 1 µM, compound concentration 1 uM, replicate 1
[2] = 12 h, 1 µM, compound concentration 1 uM, replicate 2
[3] = 12 h, 10 µM, compound concentration 10 uM, replicate 1
[4] = 12 h, 10 µM, compound concentration 10 uM, replicate 2
[5] = 24 h, 1 µM, compound concentration 1 uM, replicate 1
[6] = 24 h, 1 µM, compound concentration 1 uM, replicate 2
[7] = 24 h, 10 µM, compound concentration 10 uM, replicate 1
[8] = 24 h, 10 µM, compound concentration 10 uM, replicate 2
[9] = 48 h, 1 µM, compound concentration 1 uM, replicate 1
[10] = 48 h, 1 µM, compound concentration 1 uM, replicate 2
[11] = 48 h, 10 µM, compound concentration 10 uM, replicate 1
[12] = 48 h, 10 µM, compound concentration 10 uM, replicate 2

C[C@]12CC[C@@H]3c4ccc(O)cc4CC[C@H]3[C@@H]1CC[C@@H]2O [ESTRADIOL]
Population Apoptotic (%) [1]: 11% | Population Fragmented Nuclei (%) [1]: 8% | Population Healthy Nuclei (%) [1]: 82% | Population Hoechst High Intensity Objects (%) [1]: 7% | Population Membrane Permeable-Phenotype (%) [1]: 10% | Population Mitochondria Different-Phenotype (%) [1]: 9% | Population Mitotic Cells (%) [1]: 88% | Population Normal (%) [1]: 92% | Population Pyknosed Nuclei (%) [1]: 8% | Population Tubulin-Different-Phenotype (%) [1]: 12% | Total Cell Count [1]: 138 | Population Apoptotic (%) [2]: 50% | Population Healthy Nuclei (%) [2]: 86% | Population Hoechst High Intensity Objects (%) [2]: 5% | Population Membrane Permeable-Phenotype (%) [2]: 4% | Population Mitochondria Different-Phenotype (%) [2]: 8% | Population Mitotic Cells (%) [2]: 50% | Population Normal (%) [2]: 94% | Population Pyknosed Nuclei (%) [2]: 5% | Population Tubulin-Different-Phenotype (%) [2]: 14% | Total Cell Count [2]: 80 | Population Apoptotic (%) [3]: 30% | Population Fragmented Nuclei (%) [3]: 5% | Population Healthy Nuclei (%) [3]: 82% | Population Hoechst High Intensity Objects (%) [3]: 4% | Population Membrane Permeable-Phenotype (%) [3]: 6% | Population Mitochondria Different-Phenotype (%) [3]: 7% | Population Mitotic Cells (%) [3]: 70% | Population Normal (%) [3]: 95% | Population Pyknosed Nuclei (%) [3]: 11% | Population Tubulin-Different-Phenotype (%) [3]: 14% | Total Cell Count [3]: 113 | Population Apoptotic (%) [4]: 25% | Population Fragmented Nuclei (%) [4]: 9% | Population Healthy Nuclei (%) [4]: 77% | Population Hoechst High Intensity Objects (%) [4]: 8% | Population Membrane Permeable-Phenotype (%) [4]: 4% | Population Mitochondria Different-Phenotype (%) [4]: 12% | Population Mitotic Cells (%) [4]: 75% | Population Normal (%) [4]: 91% | Population Pyknosed Nuclei (%) [4]: 12% | Population Tubulin-Different-Phenotype (%) [4]: 25% | Total Cell Count [4]: 76 | Population Apoptotic (%) [5]: 0% | Population Fragmented Nuclei (%) [5]: 7% | Population Healthy Nuclei (%) [5]: 87% | Population Hoechst High Intensity Objects (%) [5]: 5% | Population Membrane Permeable-Phenotype (%) [5]: 6% | Population Mitochondria Different-Phenotype (%) [5]: 6% | Population Mitotic Cells (%) [5]: 100% | Population Normal (%) [5]: 94% | Population Pyknosed Nuclei (%) [5]: 5% | Population Tubulin-Different-Phenotype (%) [5]: 15% | Total Cell Count [5]: 140 | Population Apoptotic (%) [6]: 50% | Population Fragmented Nuclei (%) [6]: 4% | Population Healthy Nuclei (%) [6]: 89% | Population Hoechst High Intensity Objects (%) [6]: 3% | Population Membrane Permeable-Phenotype (%) [6]: 4% | Population Mitochondria Different-Phenotype (%) [6]: 9% | Population Mitotic Cells (%) [6]: 50% | Population Normal (%) [6]: 96% | Population Pyknosed Nuclei (%) [6]: 6% | Population Tubulin-Different-Phenotype (%) [6]: 14% | Total Cell Count [6]: 82 | Population Apoptotic (%) [7]: 21% | Population Fragmented Nuclei (%) [7]: 7% | Population Healthy Nuclei (%) [7]: 79% | Population Membrane Permeable-Phenotype (%) [7]: 2% | Population Mitotic Cells (%) [7]: 78% | Population Pyknosed Nuclei (%) [7]: 12% | Population Tubulin-Different-Phenotype (%) [7]: 12% | Total Cell Count [7]: 140 | Population Apoptotic (%) [8]: 30% | Population Fragmented Nuclei (%) [8]: 18% | Population Healthy Nuclei (%) [8]: 68% | Population Hoechst High Intensity Objects (%) [8]: 3% | Population Membrane Permeable-Phenotype (%) [8]: 5% | Population Mitochondria Different-Phenotype (%) [8]: 11% | Population Mitotic Cells (%) [8]: 70% | Population Normal (%) [8]: 96% | Population Pyknosed Nuclei (%) [8]: 13% | Population Tubulin-Different-Phenotype (%) [8]: 43% | Population Apoptotic (%) [9]: 31% | Population Hoechst High Intensity Objects (%) [9]: 1% | Population Membrane Permeable-Phenotype (%) [9]: 2% | Population Mitotic Cells (%) [9]: 68% | Population Normal (%) [9]: 98% | Population Tubulin-Different-Phenotype (%) [9]: 15% | Total Cell Count [9]: 138 | Population Apoptotic (%) [10]: 18% | Population Fragmented Nuclei (%) [10]: 5% | Population Healthy Nuclei (%) [10]: 86% | Population Hoechst High Intensity Objects (%) [10]: 2% | Population Membrane Permeable-Phenotype (%) [10]: 12% | Population Mitochondria Different-Phenotype (%) [10]: 14% | Population Mitotic Cells (%) [10]: 81% | Population Normal (%) [10]: 97% | Population Pyknosed Nuclei (%) [10]: 7% | Population Tubulin-Different-Phenotype (%) [10]: 17% | Total Cell Count [10]: 90 | Population Apoptotic (%) [11]: 34% | Population Fragmented Nuclei (%) [11]: 8% | Population Healthy Nuclei (%) [11]: 81% | Population Membrane Permeable-Phenotype (%) [11]: 2% | Population Mitochondria Different-Phenotype (%) [11]: 19% | Population Mitotic Cells (%) [11]: 65% | Population Tubulin-Different-Phenotype (%) [11]: 12% | Population Apoptotic (%) [12]: 72% | Population Fragmented Nuclei (%) [12]: 13% | Population Healthy Nuclei (%) [12]: 76% | Population Hoechst High Intensity Objects (%) [12]: 2% | Population Membrane Permeable-Phenotype (%) [12]: 17% | Population Mitochondria Different-Phenotype (%) [12]: 13% | Population Mitotic Cells (%) [12]: 27% | Population Normal (%) [12]: 97% | Population Pyknosed Nuclei (%) [12]: 10% | Population Tubulin-Different-Phenotype (%) [12]: 57% | Total Cell Count [12]: 157
